Measurements taken from ChEMBL document CHEMBL1671835, “Discovery of a Potent, S1P3-Sparing Benzothiazole Agonist of Sphingosine-1-Phosphate Receptor 1 (S1P1)” (ACS Med Chem Lett, 2011).
Calls of active or inactive are those of the source. The calls are words filed in the database; no cut-off is given here.

Legend:
[1] = biological target: T1, Sphingosine 1-phosphate receptor 1 (Homo sapiens, UniProt P21453); assay: Agonist activity at human S1P1 receptor expressed in human U2OS cells co-expressing eGFP assessed as receptor internalization after 1 hr; assay type: functional, cell-based
How it was run: (§1)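 hS1P1-GFP fusion expressed in U2OS cells; agonism read as receptor internalization. Percent efficacy is relative to 1.00 μM reference agonist, and >top concentration is reported when activity stays under 10% of control. Each value is the mean of at least two determinations.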

[2] = biological target: T2, Sphingosine 1-phosphate receptor 3 (Homo sapiens, UniProt Q99500); assay: Agonist activity at human S1P3 receptor expressed in CHO-K1 cells co-expressing Gq/i5 G-protein assessed as calcium mobilization by FLIPR assay; assay type: functional, cell-based
How it was run: (§2)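 hS1P3 and Gq/i5 co-transfected into CHO-K1 cells; agonism read as Ca2+ mobilization. Percent efficacy is relative to 0.200 μM S1P, and >top concentration is reported when activity stays under 10% of control. Each value is the mean of at least two determinations.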

[3] = biological target: T2, Sphingosine 1-phosphate receptor 3; assay: Agonist activity at human S1P3 receptor expressed in CHO-K1 cells co-expressing Gq/i5 G-protein assessed as calcium mobilization by FLIPR assay relative to S1P; assay type: functional, cell-based; how it was run: as §2
[4] = biological target: T1, Sphingosine 1-phosphate receptor 1; assay: Agonist activity at human S1P1 receptor expressed in human U2OS cells co-expressing eGFP assessed as receptor internalization after 1 hr relative to 1-(4-(6-benzylbenzofuran-2-yl)-3-fluorobenzyl)azetidine-3-carboxylic acid; assay type: functional, cell-based; how it was run: as §1
[5] = Fraction unbound in rat plasma at 5 ug/ml by ultracentrifugation analysis; assay type: ADME, cell-free
How it was run: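 Plasma protein binding determined by ultracentrifugation at 5.0 μg/mL test compound.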

Rattus norvegicus [6] = assay: Immunomodulatory activity in po dosed Lewis rat assessed as reduction of circulating lymphocytes count after 24 hrs; assay type: functional, organism-based
How it was run: (§3)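 Female Lewis rats dosed orally at 0.3, 1.0 or 3.0 mg/kg in 20% captisol, pH 2, N = 5/group. Blood lymphocyte counts and plasma concentration taken 24 h postdose. Compared with vehicle by ANOVA/Dunnett's test, P < 0.05.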

Rattus norvegicus [7] = assay: Immunomodulatory activity in Lewis rat assessed as reduction of circulating lymphocytes count at 0.3 mg/kg, po after 24 hrs relative to control; assay type: functional; how it was run: as §3
Rattus norvegicus [8] = assay: Immunomodulatory activity in Lewis rat assessed as reduction of circulating lymphocytes count at 3 mg/kg, po after 24 hrs relative to control; assay type: functional; how it was run: as §3
Rattus norvegicus [9] = assay: Immunosuppressive activity in delayed-type hypersensitivity Lewis rat model assessed as reduction of ovalbumin/complete Freund's adjuvant-induced ear swelling at 0.3 mg/kg, po qd for 10 days; assay type: functional, organism-based; design: dose 0.3 mg/kg
How it was run: (§4)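 Female Lewis rats dosed orally once daily for 10 days at 0.1–3.0 mg/kg in 20% captisol, pH 2 (N = 8/group; N = 4 at 3.0 mg/kg). On day 1 rats were immunized with ovalbumin plus complete Freund's adjuvant. One week later ovalbumin was injected intracutaneously into one ear. Ear-thickness change and blood lymphocytes measured 48 h after challenge; compared with vehicle by ANOVA/Dunnett's test.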

Rattus norvegicus [10] = assay: Immunosuppressive activity in delayed-type hypersensitivity Lewis rat model assessed as reduction of ovalbumin/complete Freund's adjuvant-induced ear swelling at 1 to 3 mg/kg, po qd for 10 days; assay type: functional, organism-based; how it was run: as §4
[11] = Clearance in Sprague-Dawley rat at 2 mg/kg, iv and 15 mg/kg, po; assay type: ADME, organism-based; conditions: in vivo
How it was run: (§5)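 Female Sprague-Dawley rats, N = 3 per route: iv 2 mg/kg in DMSO; po 15 mg/kg in 20% captisol, pH 2. Clearance expressed also as percent of liver blood flow.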

[12] = Volume of distribution at steady state in Sprague-Dawley rat at 2 mg/kg, iv and 15 mg/kg, po; assay type: ADME, organism-based; conditions: in vivo, read-out: Vdss; how it was run: as §5
[13] = Half life in Sprague-Dawley rat at 2 mg/kg, iv and 15 mg/kg, po; assay type: ADME, organism-based; conditions: in vivo; how it was run: as §5
[14] = Mean residence time in Sprague-Dawley rat at 2 mg/kg, iv and 15 mg/kg, po; assay type: ADME, organism-based; conditions: in vivo; how it was run: as §5
[15] = Oral bioavailability in Sprague-Dawley rat at 15 mg/kg; assay type: ADME, organism-based; conditions: in vivo; how it was run: as §5
[16] = Clearance in cynomolgus monkey at 4 mg/kg, iv and 10 mg/kg, po; assay type: ADME, organism-based, Macaca fascicularis; conditions: in vivo
How it was run: (§6)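 Male cynomolgus monkeys, N = 3 per route: iv 4 mg/kg in 20% captisol, pH 4; po 10 mg/kg in 20% captisol with 1% pluronic F68 and 1% HPMC, pH 2. Clearance expressed also as percent of liver blood flow.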

[17] = Volume of distribution at steady state in cynomolgus monkey at 4 mg/kg, iv and 10 mg/kg, po; assay type: ADME, organism-based, Macaca fascicularis; conditions: in vivo, read-out: Vdss; how it was run: as §6
[18] = Half life in cynomolgus monkey at 4 mg/kg, iv and 10 mg/kg, po; assay type: ADME, organism-based, Macaca fascicularis; conditions: in vivo; how it was run: as §6
[19] = Mean residence time in cynomolgus monkey at 4 mg/kg, iv and 10 mg/kg, po; assay type: ADME, organism-based, Macaca fascicularis; conditions: in vivo; how it was run: as §6
[20] = Oral bioavailability in cynomolgus monkey at 10 mg/kg; assay type: ADME, organism-based, Macaca fascicularis; conditions: in vivo; how it was run: as §6
Cynomolgus monkey = assay: Liver blood flow in cynomolgus monkey at 4 mg/kg, iv and 10 mg/kg, po; assay type: ADME, organism-based, Macaca fascicularis; conditions: in vivo; how it was run: as §6
Rattus norvegicus [21] = assay: Liver blood flow in Sprague-Dawley rat at 2 mg/kg, iv and 15 mg/kg, po; assay type: ADME, organism-based; conditions: in vivo; how it was run: as §5
[22] = Inhibition of human cytochrome P450; assay type: ADME
[23] = Mutagenic activity in Salmonella Typhimurium by Ames test; assay type: toxicity; conditions: salmonella enterica subsp. enterica serovar typhimurium
Rattus norvegicus [24] = assay: Cardiotoxicity in rat assessed as effect on heart rate at 30 mg/kg, po; assay type: toxicity, organism-based; design: dose 30 mg/kg, route oral; conditions: in vivo
How it was run: (§7)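 Telemetered rats given oral doses; heart rate and mean arterial pressure monitored to set a no-effect level.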

Rattus norvegicus [25] = assay: Cardiotoxicity in rat assessed as effect on mean arterial pressure at 30 mg/kg, po; assay type: toxicity, organism-based, Artery; design: dose 30 mg/kg, route oral; conditions: in vivo; how it was run: as §7
Rattus norvegicus [26] = assay: Toxicity in Sprague-Dawley rat assessed as proconvulsive activity at 100 mg/kg, po qd for 4 days; assay type: organism-based; design: dose 100 mg/kg, route oral; conditions: in vivo, 96 h
How it was run: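 Sprague-Dawley rats (N = 3) dosed orally at 100 mg/kg once daily for 4 days and observed for proconvulsive activity.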

[27] = Cmax in Sprague-Dawley rat at 100 mg/kg, po qd for 4 days; assay type: ADME, organism-based; design: dose 100 mg/kg, route oral; conditions: in vivo
[28] = AUC (0 to 24 hrs) in Sprague-Dawley rat at 100 mg/kg, po qd for 4 days; assay type: ADME, organism-based; design: time < 24 hr, dose 100 mg/kg, route oral; conditions: plasma
Rattus norvegicus [29] = assay: Immunomodulatory activity in Lewis rat assessed as reduction of circulating lymphocytes count at 1 mg/kg, po after 24 hrs relative to control; assay type: functional; design: scale not given: the % may be the effect or the level left; how it was run: as §3

T1 sequence (P21453 whole entry, the tested form may be a part): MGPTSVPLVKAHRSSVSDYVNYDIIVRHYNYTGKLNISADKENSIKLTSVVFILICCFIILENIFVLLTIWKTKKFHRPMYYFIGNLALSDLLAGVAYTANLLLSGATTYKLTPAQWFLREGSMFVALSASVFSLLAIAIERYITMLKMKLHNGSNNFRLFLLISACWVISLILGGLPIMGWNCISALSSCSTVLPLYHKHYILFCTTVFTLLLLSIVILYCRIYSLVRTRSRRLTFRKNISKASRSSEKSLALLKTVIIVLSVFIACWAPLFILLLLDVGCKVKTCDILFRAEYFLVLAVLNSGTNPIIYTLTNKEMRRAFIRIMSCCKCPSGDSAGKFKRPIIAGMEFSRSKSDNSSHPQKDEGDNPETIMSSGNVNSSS
T2 sequence (Q99500 whole entry): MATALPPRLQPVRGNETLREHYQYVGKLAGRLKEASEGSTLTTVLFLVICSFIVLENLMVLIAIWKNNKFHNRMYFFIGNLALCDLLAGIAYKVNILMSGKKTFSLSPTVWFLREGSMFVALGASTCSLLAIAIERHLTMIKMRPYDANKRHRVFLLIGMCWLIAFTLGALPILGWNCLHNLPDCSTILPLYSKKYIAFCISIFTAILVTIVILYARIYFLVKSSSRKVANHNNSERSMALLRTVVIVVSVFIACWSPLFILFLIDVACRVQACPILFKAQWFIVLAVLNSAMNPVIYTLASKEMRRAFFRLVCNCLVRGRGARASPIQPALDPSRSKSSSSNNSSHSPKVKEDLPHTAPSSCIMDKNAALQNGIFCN

O=C(O)C1CN(Cc2ccc(-c3cc4ccc(Cc5ccccc5)cc4o3)c(F)c2)C1
EC50 [1]: 13 nM
EC50 [2]: 679 nM
Efficacy [3]: 42%

O=C(O)C1CN(Cc2ccc(-n3cc4cc(Cc5ccccc5)ccc4n3)c(F)c2)C1
EC50 [1]: 2890 nM
Efficacy [4]: 53%
EC50 [2]: 1110 nM
Efficacy [3]: 43%

O=C(O)C1CN(Cc2ccc(-c3nc4cc(Cc5ccc(F)cc5F)ccc4s3)c(F)c2)C1
EC50 [1]: 42 nM
Efficacy [4]: 186%
EC50 [2]: 1200 nM
Efficacy [3]: 24%

O=C(O)C1CN(Cc2ccc(-c3cc4cc(Cc5ccccc5)ccc4o3)c(F)c2)C1
Efficacy [4]: 96%
EC50 [2]: 1730 nM
Efficacy [3]: 42%
fraction unbound at 5 ug/ml [5]: 0.015

Cc1ccc(Cc2ccc3sc(-c4ccc(CN5CC(C(=O)O)C5)cc4F)nc3c2)cc1
EC50 [1]: 77 nM
Efficacy [4]: 132%
EC50 [2]: 1800 nM
Efficacy [3]: 17%

O=C(O)C1CN(Cc2ccc(-c3nc4cc(Cc5c(F)cccc5F)ccc4s3)c(F)c2)C1
EC50 [1]: 126 nM
Efficacy [4]: 126%
EC50 [2]: > 25000 nM

O=C(O)C1CN(Cc2ccc(-c3nc4ccc(Cc5ccccc5)cc4s3)c(F)c2)C1
Efficacy [4]: 84%
Efficacy [3]: 50%

O=C(O)C1CN(Cc2ccc(-c3nc4cc(Cc5ccc(F)cc5)ccc4s3)c(F)c2)C1
EC50 [1]: 33 nM
Efficacy [4]: 129%
EC50 [2]: 1910 nM
Efficacy [3]: 37%

O=C(O)C1CN(Cc2ccc(-c3nc4cc(Cc5ccccc5F)ccc4s3)c(F)c2)C1
Efficacy [4]: 115%
EC50 [2]: 3470 nM
Efficacy [3]: 14%
Efficacy (Rattus norvegicus [6]): Dose-dependent effect
Efficacy (Rattus norvegicus [7]): 34%
Efficacy (Rattus norvegicus [8]): 74%
Efficacy (Rattus norvegicus [9]): Active
Efficacy (Rattus norvegicus [10]): Active
clearance [11]: 5.5 mL/min/kg
Vd [12]: 3.3 L/kg
half-life [13]: 7.5 h
MRT [14]: 10 h
bioavailability [15]: 68%
clearance [16]: 8.33 mL/min/kg
Vd [17]: 1.6 L/kg
half-life [18]: 35.2 h
MRT [19]: 3.3 h
bioavailability [20]: 23%
LBF (Cynomolgus monkey): 19%
LBF (Rattus norvegicus [21]): 10%
inhibition (INH) [22]: Not Active
Activity [23]: Non-toxic
Activity (Rattus norvegicus [24]): Non-toxic
Activity (Rattus norvegicus [25]): Non-toxic
Activity (Rattus norvegicus [26]): Non-toxic
Cmax [27]: 49000 ng/mL
AUC at 24 h [28]: 987 µg·h/mL
fraction unbound at 5 ug/ml [5]: 0.021
Activity (Rattus norvegicus [29]): 63%

O=C(O)C1CN(Cc2ccc(-c3nc4cc(Cc5ccc(F)c(F)c5)ccc4s3)c(F)c2)C1
EC50 [1]: 30 nM
Efficacy [4]: 151%
EC50 [2]: 967 nM
Efficacy [3]: 19%

O=C(O)C1CN(Cc2ccc(-c3nc4ccc(Cc5ccccc5)cc4o3)c(F)c2)C1
EC50 [1]: 94 nM
Efficacy [4]: 108%
EC50 [2]: 542 nM
Efficacy [3]: 87%

O=C(O)C1CN(Cc2ccc(-c3nc4cc(Cc5ccccc5Cl)ccc4s3)c(F)c2)C1
EC50 [1]: 42 nM
Efficacy [4]: 121%
EC50 [2]: 4880 nM
Efficacy [3]: 41%
Activity (Rattus norvegicus [29]): 63%
